Measured values taken from ChEMBL document CHEMBL1132695, “2-(diethylamino)thieno1,3ŏxazin-4-ones as stable inhibitors of human leukocyte elastase” (J Med Chem, 1999).

How the values were obtained:
Neutrophil elastase [1] = biological target: T1, Neutrophil elastase (Homo sapiens, UniProt P08246); assay: (§1) Inhibitory activity against human leukocyte elastase
T1 sequence (P08246 whole entry): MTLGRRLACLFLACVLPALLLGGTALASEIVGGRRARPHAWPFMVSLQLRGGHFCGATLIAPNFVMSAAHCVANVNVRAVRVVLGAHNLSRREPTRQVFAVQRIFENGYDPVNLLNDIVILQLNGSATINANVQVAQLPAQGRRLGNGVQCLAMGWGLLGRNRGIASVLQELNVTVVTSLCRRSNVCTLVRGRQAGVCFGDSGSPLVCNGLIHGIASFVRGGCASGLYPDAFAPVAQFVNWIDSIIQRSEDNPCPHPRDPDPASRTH
How it was run: (§2)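 Elastase purified from human leukocytes by affinity chromatography; enzyme stock diluted into 50 mM sodium phosphate, 500 mM NaCl, pH 7.8. Substrate Suc-Ala-Ala-Pro-Val-pNA at 100 μM final (1.3 Km); inhibitor in DMSO added to cuvette. Progress-curve method at 25 °C, at least five inhibitor concentrations for oxazinones (single 2 μM for thiazinones); curves fitted for kobs, giving Kd, Ki, kon (acylation) and koff (deacylation).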

Neutrophil elastase [2] = biological target: T1, Neutrophil elastase; assay: as §1; how it was run: as §2; remark: listed apart in the source
[3] = biological target: T2, Neutrophil elastase (Homo sapiens) (UniProt P08246); assay: Kon was the acylation association equilibrium rate constant of a competitive inhibition of human leukocyte elastase(HLE).; how it was run: as §2
T2 sequence (whole entry): T1 sequence (P08246 whole entry)

[4] = The alkaline hydrolysis second order rate constant(K OH) taken as log K.
[5] = The alkaline hydrolysis second order rate constant(K OH) of the compound; format: ADME
How it was run: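 Spectrophotometric hydrolysis in aqueous buffer pH 11.25 at 25 °C; loss of long-wavelength UV chromophore followed at 335 nm as first-order exponential decay. Compounds from DMSO stocks, final 15–20 μM, 5% DMSO final. Second-order rate constant kOH- calculated from first-order rates.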

[6] = biological target: T2, Neutrophil elastase (Homo sapiens); assay: Koff was the deacylation association equilibrium rate constant of a competitive inhibition human leukocyte elastase(HLE).; how it was run: as §2
Neutrophil elastase [7] = biological target: T1, Neutrophil elastase; assay: as §1; how it was run: as §2; remark: listed apart in the source

| Structure (SMILES) | Ki (Neutrophil elastase [1]) [nM] | Ki (Neutrophil elastase [2]) [nM] | k on [3] [M⁻¹ s⁻¹] | Log K [4] | K [5] [M⁻¹ s⁻¹] | k off [6] [s⁻¹] | Ki (Neutrophil elastase [7]) [nM] | Kd (Neutrophil elastase [2]) [µM] |
| --- | --- | --- | --- | --- | --- | --- | --- | --- |
| CCN(CC)c1nc2sc3ccccc3c2c(=O)o1 | 5.75 | 5.8 | 9500 | -1.13 | 0.075 | 5.5e-05 |  |  |
| CCN(CC)c1nc2sc3c(c2c(=O)o1)CCCC3 | 12.6 | 13 | 2500 | -1.49 | 0.032 | 3.2e-05 |  |  |
| CCN(CC)c1nc2sc3c(c2c(=O)o1)CCCCC3 | 43.7 | 44 | 990 | -1.42 | 0.038 | 4.3e-05 |  |  |
| CCN(CC)c1nc2sc3c(c2c(=O)o1)CCC3 | 12.6 | 13 | 3600 | -1.03 | 0.094 | 4.5e-05 |  |  |
| CCN(CC)c1nc2sc(C(N)=O)c(C)c2c(=O)o1 | 91.2 | 91 | 4000 | -0.4 | 0.4 | 0.00036 |  | 0.62 |
| CCN(CC)c1nc2sc3c(c2c(=O)o1)C(C)CCC3 (stereo not drawn) | 204 | 210 | 63 | -1.41 | 0.039 | 1.3e-05 |  |  |

More lines, now with the values ahead:

| Ki (Neutrophil elastase [1]) [nM] | Ki (Neutrophil elastase [2]) [nM] | k on [3] [M⁻¹ s⁻¹] | Log K [4] | K [5] [M⁻¹ s⁻¹] | k off [6] [s⁻¹] | Ki (Neutrophil elastase [7]) [nM] | Kd (Neutrophil elastase [2]) [µM] | Structure (SMILES) |
| --- | --- | --- | --- | --- | --- | --- | --- | --- |
|  | 130 | 330 | -0.95 | 0.11 | 4.3e-05 | 132 |  | CCN(CC)c1nc2ccsc2c(=O)o1 |
| 302 | 310 | 2600 | 0.77 | 5.9 | 0.00079 |  |  | CCN(CC)c1nc2ccccc2c(=O)o1 |
| 13.2 | 13 | 10000 | -1.27 | 0.054 | 0.00013 |  |  | CCN(CC)c1nc2scc(C(C)C)c2c(=O)o1 |
| 257 | 260 | 530 | -0.91 | 0.12 | 0.00014 |  |  | CCN(CC)c1nc2sccc2c(=O)o1 |
| 447 | 450 | 140 | -1.14 | 0.073 | 6.4e-05 |  | 5.5 | CCN(CC)c1nc2scc(C)c2c(=O)o1 |
